Results from ChEMBL document CHEMBL1177656, “Improved P2 phenylglycine-based hepatitis C virus NS3 protease inhibitors with alkenylic prime-side substituents” (Bioorg Med Chem, 2010).

Legend:
NS3 protease [1] = molecular target: NS3 protease (Hepatitis C virus subtype 1b, UniProt Q0ZMF1, A156T); assay: Inhibition of HCV NS3 protease A156T mutant by FRET assay; set-up: species or system Hepacivirus hominis
Method in brief: (§1)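 Buffer was 50 mM HEPES pH 7.5, 10 mM DTT, 40% glycerol, 0.1% n-octyl-β-D-glucoside and 3.3% DMSO. Reaction started with the FRET substrate Ac-DED(Edans)EEAbu[COO]ASK(Dabcyl)-NH2. Ki derived by non-linear regression.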

Hepatitis C virus = assay: Antiviral activity against HCV 1B […] by firefly luciferase reporter gene assay; type: functional, organism-based, Hepacivirus hominis; conditions: genotype 1b, Huh-7
NS3 protease [2] = molecular target: NS3 protease (Hepacivirus C, UniProt C1KIQ2, D168V); assay: Inhibition of HCV NS3 protease D168V mutant by FRET assay; set-up: species or system Hepacivirus hominis; method in brief: as §1
[3] = Inhibition of HCV NS3 protease by FRET assay; set-up: species or system Hepacivirus hominis
Method in brief: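 Buffer was 50 mM HEPES pH 7.5, 10 mM DTT, 40% glycerol, 0.1% n-octyl-β-D-glucoside and 3.3% DMSO. Reaction was started with FRET substrate Ac-DED(Edans)EEAbu[COO]ASK(Dabcyl)-NH2. Ki was obtained by non-linear regression.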

Structure (SMILES)	Ki (NS3 protease [1])	EC50 (Hepatitis C virus)	Ki (NS3 protease [2])	Ki [3]
C=CCCCS(=O)(=O)NC(=O)[C@H](CCC)NC(=O)[C@@H](NC(=O)[C@@H](NC(=O)OC(C)(C)C)C(C)(C)C)c1ccc(Oc2cc(-c3ccccc3)nc3cc(OC)ccc23)c(C=C)c1	180 nM	> 10000 nM	140 nM	63 nM
C=CCCCS(=O)(=O)NC(=O)[C@H](CCC)NC(=O)[C@H](NC(=O)[C@@H](NC(=O)OC(C)(C)C)C(C)(C)C)c1ccc(Oc2cc(-c3ccccc3)nc3cc(OC)ccc23)c(C=C)c1	86 nM	8900 nM	380 nM	48 nM
C=CCCCCS(=O)(=O)NC(=O)[C@H](CCC)NC(=O)[C@@H](NC(=O)[C@@H](NC(=O)OC(C)(C)C)C(C)(C)C)c1ccc(Oc2cc(-c3ccccc3)nc3cc(OC)ccc23)c(C=C)c1	380 nM	> 10000 nM	390 nM	120 nM
C=CCCCCS(=O)(=O)NC(=O)[C@H](CCC)NC(=O)[C@H](NC(=O)[C@@H](NC(=O)OC(C)(C)C)C(C)(C)C)c1ccc(Oc2cc(-c3ccccc3)nc3cc(OC)ccc23)c(C=C)c1	270 nM	4700 nM	530 nM	100 nM
C=CCC1(S(=O)(=O)NC(=O)[C@H](CCC)NC(=O)[C@@H](NC(=O)[C@@H](NC(=O)OC(C)(C)C)C(C)(C)C)c2ccc(Oc3cc(-c4ccccc4)nc4cc(OC)ccc34)c(C=C)c2)CC1				330 nM
C=CCC1(S(=O)(=O)NC(=O)[C@H](CCC)NC(=O)[C@H](NC(=O)[C@@H](NC(=O)OC(C)(C)C)C(C)(C)C)c2ccc(Oc3cc(-c4ccccc4)nc4cc(OC)ccc34)c(C=C)c2)CC1				190 nM
C=Cc1cc([C@H](NC(=O)[C@@H](NC(=O)OC(C)(C)C)C(C)(C)C)C(=O)N[C@@H](CCC)C(=O)NS(=O)(=O)c2ccccc2)ccc1Oc1cc(-c2ccccc2)nc2cc(OC)ccc12				290 nM
C=Cc1cc([C@@H](NC(=O)[C@@H](NC(=O)OC(C)(C)C)C(C)(C)C)C(=O)N[C@@H](CCC)C(=O)NS(=O)(=O)c2ccccc2)ccc1Oc1cc(-c2ccccc2)nc2cc(OC)ccc12				130 nM
C=Cc1cc([C@H](NC(=O)[C@@H](NC(=O)OC(C)(C)C)C(C)(C)C)C(=O)N[C@@H](CCC)C(=O)NS(=O)(=O)c2ccccc2C=C)ccc1Oc1cc(-c2ccccc2)nc2cc(OC)ccc12	250 nM	> 10000 nM	450 nM	120 nM
C=Cc1cc([C@@H](NC(=O)[C@@H](NC(=O)OC(C)(C)C)C(C)(C)C)C(=O)N[C@@H](CCC)C(=O)NS(=O)(=O)c2ccccc2C=C)ccc1Oc1cc(-c2ccccc2)nc2cc(OC)ccc12	180 nM	5400 nM	230 nM	47 nM
C=CCc1ccccc1S(=O)(=O)NC(=O)[C@H](CCC)NC(=O)[C@@H](NC(=O)[C@@H](NC(=O)OC(C)(C)C)C(C)(C)C)c1ccc(Oc2cc(-c3ccccc3)nc3cc(OC)ccc23)c(C=C)c1		> 10000 nM		140 nM
C=CCc1ccccc1S(=O)(=O)NC(=O)[C@H](CCC)NC(=O)[C@H](NC(=O)[C@@H](NC(=O)OC(C)(C)C)C(C)(C)C)c1ccc(Oc2cc(-c3ccccc3)nc3cc(OC)ccc23)c(C=C)c1		3000 nM		35 nM
C=CCCCS(=O)(=O)NC(=O)[C@H](CCC)NC(=O)[C@@H]1C[C@@H](Oc2cc(-c3ccccc3)nc3cc(OC)ccc23)CN1C(=O)[C@@H](NC(=O)OC(C)(C)C)C(C)(C)C				300 nM
CCC[C@H](NC(=O)[C@@H](NC(=O)[C@@H](NC(=O)OC(C)(C)C)C(C)(C)C)c1ccc(Oc2cc(-c3ccccc3)nc3cc(OC)ccc23)cc1)C(=O)NS(=O)(=O)c1ccccc1				230 nM
CC(C)(C)OC(=O)N[C@H]1CCCCC/C=C\C2C[C@@]2(C(=O)NS(=O)(=O)C2CC2)NC(=O)[C@@H]2C[C@@H](OC(=O)N3Cc4cccc(F)c4C3)CN2C1=O (single isomer, unassigned) [DANOPREVIR]		2.1 nM		
CC(C)(C)NC(=O)N[C@H](C(=O)N1C[C@H]2[C@@H]([C@H]1C(=O)NC(CC1CCC1)C(=O)C(N)=O)C2(C)C)C(C)(C)C (some centres not stated) [BOCEPREVIR]				14 nM
COc1ccc2c(O[C@@H]3C[C@H]4C(=O)N[C@]5(C(=O)O)C[C@H]5/C=C\CCCCC[C@H](NC(=O)OC5CCCC5)C(=O)N4C3)cc(-c3csc(NC(C)C)n3)nc2c1 [CILUPREVIR]		4 nM		0.3 nM
COc1ccc2c(O[C@@H]3C[C@H]4C(=O)N[C@]5(C(=O)NS(=O)(=O)C6CC6)C[C@H]5/C=C\CCCCN(C)C(=O)[C@@H]4C3)cc(-c3nc(C(C)C)cs3)nc2c1C [SIMEPREVIR]				0.36 nM
CCC[C@H](NC(=O)[C@@H]1[C@H]2CCC[C@H]2CN1C(=O)[C@@H](NC(=O)[C@@H](NC(=O)c1cnccn1)C1CCCCC1)C(C)(C)C)C(=O)C(=O)NC1CC1 [TELAPREVIR]				40 nM
CC[C@@H]1C[C@]1(NC(=O)[C@@H]1C[C@@H]2CN1C(=O)[C@H](C(C)(C)C)NC(=O)OCC(C)(C)CCCCc1cccc3c1CN(C3)C(=O)O2)C(=O)NS(=O)(=O)C1CC1 [VANIPREVIR]		5 nM		0.06 nM
